Values after ≈ are worked out from the molar mass of the structure shown.
Key:
[1] = test system: B16; assay: Antiproliferative activity against mouse B16 cells after 72 hrs by MTT assay; type: functional, cell-based; conditions: B16, 72 h
In short: (§1)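 Murine L1210 lymphoma and B16 melanoma cells in culture were given 72-h continuous exposure to compound, and viability was read by MTT assay. IC50 was taken as the readout.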

[2] = test system: L1210; assay: Antiproliferative activity against mouse L1210 cells after 72 hrs by MTT assay; type: functional, cell-based; conditions: L1210, 72 h; in short: as §1
[3] = test system: M14; assay: Cytotoxicity against human M14 cells; type: functional
[4] = test system: HCT-15; assay: Cytotoxicity against human HCT15 cells; type: functional
[5] = test system: NCI-H226; assay: Cytotoxicity against human NCI-H226 cells; type: functional; conditions: NCI-H226, read-out: pGI50 (converted)
[6] = test system: SF-268; assay: Cytotoxicity against human SF268 cells; type: functional
[7] = test system: A549; assay: Cytotoxicity against human A549 cells; type: functional
[8] = test system: SK-MEL-2; assay: Cytotoxicity against human SK-MEL-2 cells; type: functional
[9] = test system: UACC-257; assay: Cytotoxicity against human UACC257 cells; type: functional; conditions: UACC-257, read-out: pGI50 (converted)
[10] = test system: ACHN; assay: Cytotoxicity against human ACHN cells; type: functional
[11] = test system: SF-295; assay: Cytotoxicity against human SF295 cells; type: functional
[12] = test system: UO-31; assay: Cytotoxicity against human UO31 cells; type: functional
[13] = test system: NCI-H322M; assay: Cytotoxicity against human NCI-H322M cells; type: functional
[14] = test system: PC-3; assay: Cytotoxicity against human PC3 cells; type: functional
[15] = test system: NCI/ADR-RES; assay: Cytotoxicity against human NCI/ADR-RES cells; type: functional
[16] = test system: HCT-116; assay: Cytotoxicity against human HCT116 cells; type: functional
[17] = test system: A498; assay: Cytotoxicity against human A498 cells; type: functional
[18] = test system: A10; assay: Disruption of microtubule organization in rat A10 cells assessed as loss of interphase microtubules; type: functional, cell-based
[19] = Aqueous solubility of the compound after 6 hrs; type: physicochemical
In short: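 Solubility was measured with a modified filter-plate protocol, assay maximum 500 µM. Each compound had its own standard curve, diluted into 80:20 aqueous buffer:acetonitrile at 5% DMSO (v/v) final. The aqueous sample was mixed 6 h and centrifuged. Supernatant absorbance gave concentration from the standard curve.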

[20] = test system: Mus musculus; assay: Toxicity in DBA2 mouse assessed as change in color and texture of spleen at 75 mg/kg, ip administered once daily on day 1, 5, 9, 13, 17; type: organism-based; set-up: dose 75 mg/kg, route intraperitoneal; conditions: in vivo
In short: (§2)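 Healthy, non-tumor-bearing female DBA2 mice given 75 mg/kg on days 1, 5, 9, 13 and 17. Toxicity was judged at the end of the experiment from body weight change, blood cell counts, and the gross color and texture of the kidneys, liver and spleen.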

[21] = test system: RPMI-8226; assay: Cytotoxicity against human RPMI8226 cells; type: functional
[22] = test system: HOP-92; assay: Cytotoxicity against human HOP92 cells; type: functional
[23] = test system: LOX IMVI; assay: Cytotoxicity against human LOXIMVI cells; type: functional
[24] = test system: MDA-MB-435; assay: Cytotoxicity against human MDA-MB-435 cells; type: functional, cell-based
[25] = test system: HL-60; assay: Cytotoxicity against human HL60 cells; type: functional
[26] = Cytotoxicity against human RXF 393NL cells; type: functional
[27] = test system: KM12; assay: Cytotoxicity against human KM12 cells; type: functional
[28] = test system: MDA-MB-468; assay: Cytotoxicity against human MDA-MB-468 cells; type: functional
[29] = test system: NCI-H460; assay: Cytotoxicity against human NCI-H460 cells; type: functional
[30] = test system: CAKI-1; assay: Cytotoxicity against human Caki1 cells; type: functional
[31] = test system: Mus musculus; assay: Toxicity in DBA2 mouse assessed as change in blood cell count at 75 mg/kg, ip administered once daily on day 1, 5, 9, 13, 17; type: organism-based; set-up: dose 75 mg/kg, route intraperitoneal; conditions: in vivo; in short: as §2
[32] = test system: SK-MEL-28; assay: Cytotoxicity against human SK-MEL-28 cells; type: functional; conditions: SK-MEL-28, read-out: pGI50 (converted)
[33] = test system: SK-OV-3; assay: Cytotoxicity against human SKOV3 cells; type: functional
[34] = test system: IGROV-1; assay: Cytotoxicity against human IGROV1 cells; type: functional
[35] = test system: 786-0; assay: Cytotoxicity against human 786-0 cells; type: functional
[36] = test system: SW-620; assay: Cytotoxicity against human SW620 cells; type: functional
[37] = test system: L1210; assay: Antitumor activity against mouse L1210 cells xenografted in DBA2 mouse assessed as reduction in tumor volume at 75 mg/kg, ip administered once daily on day 1, 3, 5, 7, 9, 11, 13, 15, 17 measured on day 19 relative to control; type: functional; set-up: scale not given: the % may be the effect or the level left; conditions: route intraperitoneal
In short: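 Female DBA2 mice were inoculated with L1210 leukemia cells on the right flank. Compound was given ip at 75 mg/kg once on each of days 1, 3, 5, 7, 9, 11, 13, 15 and 17 after inoculation, in 100 µL injections; controls got vehicle alone. Tumor volume was compared with vehicle controls on day 19.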

[38] = test system: HT-29; assay: Cytotoxicity against human HT-29 cells; type: functional
[39] = test system: MCF7; assay: Cytotoxicity against human MCF7 cells; type: functional
[40] = test system: U-251; assay: Cytotoxicity against human U251 cells; type: functional
[41] = test system: K562; assay: Cytotoxicity against human K562 cells; type: functional
[42] = test system: TK-10; assay: Cytotoxicity against human TK10 cells; type: functional
[43] = test system: HCC 2998; assay: Cytotoxicity against human HCC2998 cells; type: functional
[44] = test system: SK-MEL-5; assay: Cytotoxicity against human SK-MEL-5 cells; type: functional
[45] = test system: DU-145; assay: Cytotoxicity against human DU145 cells; type: functional
[46] = test system: OVCAR-5; assay: Cytotoxicity against human OVCAR5 cells; type: functional
[47] = test system: NCI-H522; assay: Cytotoxicity against human NCI-H522 cells; type: functional
[48] = test system: MOLT-4; assay: Cytotoxicity against human MOLT4 cells; type: functional
[49] = test system: MDA-MB-231; assay: Cytotoxicity against human MDA-MB-231 cells; type: functional
[50] = test system: OVCAR-8; assay: Cytotoxicity against human OVCAR8 cells; type: functional
[51] = test system: Mus musculus; assay: Toxicity in DBA2 mouse assessed as change in color and texture of liver at 75 mg/kg, ip administered once daily on day 1, 5, 9, 13, 17; type: organism-based; set-up: dose 75 mg/kg, route intraperitoneal; conditions: in vivo; in short: as §2
[52] = test system: COLO 205; assay: Cytotoxicity against human COLO205 cells; type: functional
[53] = Cytotoxicity against human Hs 578T cells; type: functional
[54] = test system: NCI-H23; assay: Cytotoxicity against human NCI-H23 cells; type: functional
[55] = test system: UACC-62; assay: Cytotoxicity against human UACC62 cells; type: functional
[56] = test system: Mus musculus; assay: Toxicity in DBA2 mouse assessed as change in body weight at 75 mg/kg, ip administered once daily on day 1, 5, 9, 13, 17; type: organism-based; set-up: dose 75 mg/kg, route intraperitoneal; conditions: in vivo; in short: as §2
[57] = test system: EKVX; assay: Cytotoxicity against human EKVX cells; type: functional
[58] = test system: OVCAR-4; assay: Cytotoxicity against human OVCAR4 cells; type: functional
[59] = test system: Mus musculus; assay: Toxicity in DBA2 mouse assessed as change in color and texture of kidney at 75 mg/kg, ip administered once daily on day 1, 5, 9, 13, 17; type: organism-based; set-up: dose 75 mg/kg, route intraperitoneal; conditions: in vivo; in short: as §2
[60] = test system: BT-549; assay: Cytotoxicity against human BT549 cells; type: functional
[61] = test system: OVCAR-3; assay: Cytotoxicity against human OVCAR3 cells; type: functional
[62] = test system: HOP-62; assay: Cytotoxicity against human HOP62 cells; type: functional
[63] = test system: SN12C; assay: Cytotoxicity against human SN12C cells; type: functional
[64] = test system: MDA-MB-435; assay: Ratio of EC50 for disruption of interphase microtubule organization in rat A10 cells to IC50 for human MDA-MB-435 cells; type: functional
[65] = test system: CCRF-CEM; assay: Cytotoxicity against human CCRF-CEM cells; type: functional

COc1cc(/C(=C/c2ccccc2)C(C)O)cc(OC)c1OC (stereo unspecified)
IC50 [1]: > 100 µM
IC50 [2]: > 100 µM

COc1cc(/C(=C/c2ccc(C)cc2)C(C)O)cc(OC)c1OC (stereo unspecified)
IC50 [1]: > 100 µM
IC50 [2]: 33.5 µM

COc1cc(/C(=C/c2ccc(Cl)cc2)C(C)O)cc(OC)c1OC (stereo unspecified)
IC50 [1]: > 100 µM
IC50 [2]: > 100 µM

COc1cc(/C(=C/c2ccc(Br)cc2)C(C)O)cc(OC)c1OC (stereo unspecified)
IC50 [1]: > 100 µM
IC50 [2]: > 100 µM

COc1cc(/C(=C/c2ccc([N+](=O)[O-])cc2)C(C)O)cc(OC)c1OC (stereo unspecified)
IC50 [1]: > 100 µM
IC50 [2]: > 100 µM

COc1ccc(/C=C(/c2cc(OC)c(OC)c(OC)c2)C(C)O)cc1 (stereo unspecified)
IC50 [1]: 17.5 µM
IC50 [2]: 3.9 µM

COc1cc(/C(=C/c2cccc([N+](=O)[O-])c2)C(C)O)cc(OC)c1OC (stereo unspecified)
IC50 [1]: > 100 µM
IC50 [2]: > 100 µM

COc1cc(/C(=C/c2ccc(Cl)c(Cl)c2)C(C)O)cc(OC)c1OC (stereo unspecified)
IC50 [1]: 51.5 µM
IC50 [2]: 18.5 µM

COc1ccc(/C=C(/c2cc(OC)c(OC)c(OC)c2)C(C)O)cc1OC (stereo unspecified)
IC50 [1]: > 100 µM
IC50 [2]: 69 µM

COc1ccc(/C=C(/c2cc(OC)c(OC)c(OC)c2)C(C)O)cc1O (stereo unspecified)
GI50 [3]: 631 nM
GI50 [4]: 617 nM
GI50 [5]: > 100 µM
GI50 [6]: 1000 nM
GI50 [7]: 3.02 µM
GI50 [8]: 692 nM
GI50 [9]: > 100 µM
GI50 [10]: 575 nM
GI50 [11]: 1860 nM
GI50 [12]: 2340 nM
GI50 [13]: 3.98 µM
GI50 [14]: 501 nM
GI50 [15]: 447 nM
GI50 [16]: 479 nM
GI50 [17]: 759 nM
EC50 [18]: 21.2 µM
IC50 [1]: 16.1 µM
solubility at 6 h [19]: 479 µM (≈ 173 µg/mL)
Activity [20]: Non-toxic
GI50 [21]: 3.47 µM
GI50 [22]: 209 nM
GI50 [23]: 891 nM
GI50 [24]: 200 nM
IC50 [24]: 880 nM
GI50 ([24]; read-out: pGI50 (converted)): 229 nM
GI50 [25]: 479 nM
GI50 [26]: 324 nM
GI50 [27]: 389 nM
GI50 [28]: 501 nM
GI50 [29]: 490 nM
GI50 [30]: 4.57 µM
Activity [31]: Non-toxic
GI50 [32]: > 100 µM
GI50 [33]: 1020 nM
GI50 [34]: 851 nM
GI50 [35]: 4.17 µM
GI50 [36]: 363 nM
Activity [37]: 50%
GI50 [38]: 4.07 µM
GI50 [39]: 389 nM
GI50 [40]: 575 nM
GI50 [41]: 550 nM
IC50 [2]: 4.1 µM
GI50 [42]: 4.07 µM
GI50 [43]: 2820 nM
GI50 [44]: 417 nM
GI50 [45]: 1450 nM
GI50 [46]: 5.62 µM
GI50 [47]: 457 nM
GI50 [48]: 4.68 µM
GI50 [49]: 2140 nM
GI50 [50]: 1320 nM
Activity [51]: Non-toxic
GI50 [52]: 27.5 µM
GI50 [53]: 324 nM
GI50 [54]: 3.72 µM
GI50 [55]: 468 nM
Activity [56]: Non-toxic
GI50 [57]: 5.62 µM
GI50 [58]: 4.27 µM
Activity [59]: Non-toxic
GI50 [60]: 813 nM
GI50 [61]: 245 nM
GI50 [62]: 4.07 µM
GI50 [63]: 6.61 µM
Ratio [64]: 24
GI50 [65]: 2450 nM

COc1ccc(/C=C(/c2cc(OC)c(OC)c(OC)c2)C(C)O)cc1[N+](=O)[O-] (stereo unspecified)
IC50 [1]: > 100 µM
IC50 [2]: 67.5 µM

COc1ccc(OC)c(/C=C(/c2cc(OC)c(OC)c(OC)c2)C(C)O)c1 (stereo unspecified)
IC50 [1]: > 100 µM
IC50 [2]: > 100 µM

COc1cc(/C=C(/c2cc(OC)c(OC)c(OC)c2)C(C)O)cc(OC)c1OC (stereo unspecified)
IC50 [1]: 84 µM
IC50 [2]: 51.5 µM

From ChEMBL document CHEMBL1759943, “Design and synthesis of novel enhanced water soluble hydroxyethyl analogs of combretastatin A-4” (Bioorg Med Chem Lett, 2011)
